Results published in ChEMBL document CHEMBL4765449, “Synthesis, biological evaluation and toxicity of novel tetrandrine analogues” (Eur J Med Chem, 2020).
Values belong to the molecule of their own block, whether it stands above or below them. Activity calls are given as the source filed them. The rule behind the calls is not given here.

Columns and labels:
CCRF-CEM [1] = experiment: Effect on Bcl-XL expression in vincristine-resistant human CEM cells at 5 uM measured after 24 hrs by Western blot analysis; format: functional, cell-based
In short: (§1)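 VCR-R CEM cells, 2 × 10^6 per well, seeded 4 h before 5 μM compound or DMSO for 24 h; RIPA lysis, SDS-PAGE, PVDF blotting, chemiluminescence. Probed for p-Akt (Ser473), total Akt, PARP, Bcl-xL, Mcl-1; stain-free total protein as loading control.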

CEM [2] = experiment: Inhibition of P-gp in vincristine-resistant human CEM cells at 0.1 to 1 uM using calcein-AM as substrate preincubated for 30 mins followed by compound washout and subsequent substrate addition measured after 60 mins by flow cytometric analysis; format: cell-based; conditions: dose 0.1-1 µM
CCRF-CEM [3] = experiment: Effect on MCL1 expression in vincristine-resistant human CEM cells at 5 uM measured after 24 hrs by Western blot analysis; format: functional, cell-based; in short: as §1
HepG2 [4] = experiment: Cytotoxicity against human HepG2 cells overexpressing EGFP-CYP3A4 assessed as reduction in cell viability at 15 uM measured after 24 hrs by propidium iodide staining based flow cytometry; format: functional
In short: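 HepG2 stably transfected (G418 0.5 mg/mL, four weeks; plasmid confirmed by PCR) with pcDNA3-CYP3A4-EGFP or empty vector, 0.1 × 10^6 per well, adhered overnight; 15 μM compound 24 h. Propidium iodide staining and flow cytometry; specific cell death relative to control. Three independent experiments.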

HepG2 [5] = experiment: Inhibition of AKT phosphorylation at Ser473 residue in human HepG2 cells at 5 uM measured after 24 hrs by Western blot analysis; format: cell-based
In short: (§2)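 HepG2, 0.5 × 10^6 per well, adhered overnight, then DMSO or 5 μM compound; RIPA lysates immunoblotted by SDS-PAGE/PVDF with chemiluminescent detection.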

CEM [6] = experiment: Effect on AKT phosphorylation at Ser473 residue in vincristine-resistant human CEM cells at 5 uM measured after 24 hrs by Western blot analysis; format: cell-based; in short: as §1
CCRF-CEM [7] = experiment: Effect on P-gp expression in vincristine-resistant human CEM cells at 1 uM measured after 1.5 hrs by immunostaining based flow cytometry; format: functional, cell-based
In short: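 VCR-R CEM, 2 × 10^4 cells, 1 μM compound 1.5 h at 37 °C; washed in ice-cold 1% BSA/PBS, stained 30 min at 4 °C in dark with FITC anti-human P-gp, isotype control for background; flow cytometry, gMFI normalized to DMSO. Three independent experiments.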

CCRF-CEM [8] = experiment: Induction of mitochondrial membrane disruption in vincristine-resistant human CEM cells at 5 uM measured after 24 hrs by JC-1 dye based flow cytometric analysis; format: functional, cell-based
In short: (§3)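 Cells (HepG2 adhered overnight; VCR-R CEM seeded 4 h before) treated with DMSO or 5 μM for 24 h; JC-1 (1 μg/mL) 1 h before harvest, PBS wash, flow cytometry; green shift read as loss of ΔΨm. CCCP (100 μM, 1 h) positive control; elacridar (5 μM) present for CEM staining.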

CEM [9] = experiment: Inhibition of P-gp in vincristine-resistant human CEM cells assessed as potentiation of vincristine-induced apoptosis 1 uM measured after 48 hrs by propidium iodide staining based flow cytometry; format: cell-based
In short: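 VCR-R CEM, 0.125 × 10^6 per well, rested 4 h, then incubated 48 h with increasing vincristine with or without 1 μM compound; apoptosis by propidium iodide staining and flow cytometry. Three independent experiments.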

HepG2 [10] = experiment: Induction of mitochondrial membrane disruption in human HepG2 cells at 5 uM measured after 24 hrs by JC-1 dye based flow cytometric analysis; format: functional, cell-based; in short: as §3
HepG2 [11] = experiment: Induction of apoptosis in human HepG2 cells assessed as increase in PARP cleavage at 5 uM measured after 24 hrs by Western blot analysis; format: functional, cell-based; in short: as §2
CCRF-CEM [12] = experiment: Induction of apoptosis in vincristine-resistant human CEM cells assessed as increase in PARP cleavage at 5 uM measured after 24 hrs by Western blot analysis; format: functional, cell-based; in short: as §1
HepaRG [13] = experiment: Cytotoxicity against human HepaRG cells assessed as reduction in cell viability at 20 uM measured after 24 hrs by Celltiter-blue cell viability assay; format: cell-based
In short: (§4)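 Differentiated HepaRG cells (Maintenance/Metabolism medium) exposed 24 h to 10 or 20 μM compound; viability by CellTiter-Blue, normalized to vehicle control. Means ± SEM of three independent experiments.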

HepaRG [14] = experiment: Cytotoxicity against human HepaRG cells assessed as reduction in cell viability at 10 uM measured after 24 hrs by Celltiter-blue cell viability assay; format: cell-based; in short: as §4
CCRF-CEM [15] = experiment: Antiproliferative activity against vincristine-resistant human CEM cells assessed as reduction in cell viability measured after 48 hrs by Celltiter-blue cell viability assay; format: functional, cell-based
In short: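 VCR-R CEM cells (RPMI 1640, 10% FCS), 0.02 × 10^6 per well, rested 4 h (metabolic activity at this point taken as zero value), then exposed to compounds for 48 h; CellTiter-Blue added 2 h before end, fluorescence at 590 nm. IC50 by nonlinear regression; single-concentration proliferation read at 10 μM.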

HepG2 [16] = experiment: Induction of apoptosis in human HepG2 cells assessed as reduction in Bcl-xl expression at 5 uM measured after 24 hrs by Western blot analysis; format: functional, cell-based; in short: as §2
HepG2 [17] = experiment: Induction of apoptosis in human HepG2 cells assessed as reduction in Mcl-1 expression at 5 uM measured after 24 hrs by Western blot analysis; format: functional, cell-based; in short: as §2

SMILES: COc1cc2c3cc1Oc1c(OC)c(OC)cc4c1C(Cc1ccc(OC(F)(F)F)c(c1)Oc1ccc(cc1)CC3N(C)CC2)N(C)CC4 (racemic; form 2)
Activity (CCRF-CEM [1]): inactive
inhibition (CEM [2]): Active
Activity (CCRF-CEM [3]): inactive
Activity (HepG2 [4]): Active
inhibition (HepG2 [5]): Active
Activity (CEM [6]): inactive
Activity (CCRF-CEM [7]): inactive
Activity (CCRF-CEM [8]): Active
inhibition (CEM [9]): Active
Activity (HepG2 [10]): inactive
Activity (HepG2 [11]): inactive
Activity (CCRF-CEM [12]): Active

IC50 (CCRF-CEM [15]): 4.8 µM
SMILES: COc1cc2c3cc1Oc1c(OC)c(OC)cc4c1C(Cc1ccc(Cl)c(c1)Oc1ccc(cc1)CC3N(C)CC2)N(C)CC4 (mixture of isomers)
Activity (HepaRG [13]): Toxic
Activity (HepaRG [14]): Toxic

SMILES: COc1cc2c3cc1Oc1c(OC)c(OC)cc4c1C(Cc1cc(cs1)Oc1ccc(cc1)CC3N(C)CC2)N(C)CC4 (racemic; form 1)
Activity (CCRF-CEM [1]): inactive
inhibition (CEM [2]): Active
Activity (CCRF-CEM [3]): inactive
Activity (HepG2 [4]): Active
inhibition (HepG2 [5]): Active
Activity (CEM [6]): inactive
Activity (CCRF-CEM [7]): inactive
Activity (HepG2 [16]): Active
Activity (CCRF-CEM [8]): Active
inhibition (CEM [9]): Active
Activity (HepG2 [10]): inactive
Activity (HepG2 [11]): inactive
Activity (HepG2 [17]): Active
